Source: paper PMC6943132 (Nucleic Acids Research, 2019)
Read-outs that look alike come from different tables or passages of the source.

Legend:
BenM WT = biological target: T1, BenM WT (Acinetobacter sp. ADP1, UniProt O68014 1-304); test: BLI
T1 sequence: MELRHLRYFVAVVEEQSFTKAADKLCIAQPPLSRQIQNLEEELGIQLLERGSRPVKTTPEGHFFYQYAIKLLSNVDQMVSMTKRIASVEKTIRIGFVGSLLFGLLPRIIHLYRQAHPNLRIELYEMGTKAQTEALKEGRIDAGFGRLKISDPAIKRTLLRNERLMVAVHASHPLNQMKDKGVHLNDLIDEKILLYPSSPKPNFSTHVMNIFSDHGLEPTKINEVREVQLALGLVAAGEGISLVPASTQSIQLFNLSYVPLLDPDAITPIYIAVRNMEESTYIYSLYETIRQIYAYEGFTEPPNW

[1] = test system: 209bp_CYC1p_BenO_T1::yEGFP reporter; assay type: cell-based, Saccharomyces cerevisiae; settings: P < 0.05
[2] = test system: 209bp_CYC1p_BenO_T1::yEGFP reporter; assay type: cell-based, Saccharomyces cerevisiae
How it was run: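 S. cerevisiae CEN.PK carrying a chromosomal yeGFP reporter and plasmid-borne BenM variants, grown overnight in SC-Leu at 30°C. Cultures were subcultured 1:100 into medium ± CCM for 22–23 h, then flow cytometry (488 nm) gave MFI from 10 000 gated single cells. Controls were run in biological triplicate. Fold induction is inducer-medium MFI divided by control-medium MFI. Populations were compared by two-tailed Mann–Whitney test.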

209 bp_CYC1pro = test: Biolayer interferometry of BenM WT on negative control cyc1 promoter element; assay type: binding; settings: BLI, 1.6–100 nM WT BenM
How it was run: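 His-tagged protein purified on a HisTrap column with stepwise imidazole elution (Tris–HCl, NaCl, glycerol, DTT, pH 7.9), then optionally polished by Superdex 200 gel filtration (50 mM Tris–HCl, 150 mM NaCl, pH 8.0). Biotinylated 209 bp promoter duplex was annealed at 94°C for 2 min, then RT for 3 h. Kinetics were kept only when fit R² > 0.95; Req/Rmax fractional saturation versus protein concentration gave the Hill coefficient.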

B1: 209bp_CYC1pro (dsDNA)
DNA 1: ATTAGGACCTTTGCAGCATAAATTACTATACTTCTATAGACACACAAACACAAATACACACACTAAATTAATA
DNA 2: TATTAATTTAGTGTGTGTATTTGTGTTTGTGTGTCTATAGAAGTATAGTAATTTATGCTGCAAAGGTCCTAAT
B1: no binding (BenM WT).

B2: BenM WT: Acinetobacter sp. ADP1 CCM-binding LysR-type transcriptional activator BenM, wild type (protein, UniProt O68014 1-304, looked up)
HTH-type transcriptional …: MELRHLRYFVAVVEEQSFTKAADKLCIAQPPLSRQIQNLEEELGIQLLERGSRPVKTTPEGHFFYQYAIKLLSNVDQMVSMTKRIASVEKTIRIGFVGSLLFGLLPRIIHLYRQAHPNLRIELYEMGTKAQTEALKEGRIDAGFGRLKISDPAIKRTLLRNERLMVAVHASHPLNQMKDKGVHLNDLIDEKILLYPSSPKPNFSTHVMNIFSDHGLEPTKINEVREVQLALGLVAAGEGISLVPASTQSIQLFNLSYVPLLDPDAITPIYIAVRNMEESTYIYSLYETIRQIYAYEGFTEPPNW
In the case of B2, the “lowest adipic acid concentration with significant induction” value [1] is reported as 14 mM, the fold-induction ([2]; 0.035 mM CCM) is reported as 0.90 ± 0.05 and the fold-induction ([2]; 0.070 mM CCM) is reported as 1.02 ± 0.14. For the same molecule, the fold induction ([2]; 1.4 mM CCM vs control medium) was 2.8 fold, the “lowest CCM concentration with significant induction (lower detection limit)” value ([2]; P < 0.05 vs control medium) was 0.56 mM and the “fold induction by CCM” value ([2]; within the operational range of WT BenM) was 5 fold. The “binding to negative control cyc1 promoter element” value (209 bp_CYC1pro) was “no binding was observed”.
